Reference: ChEMBL document CHEMBL4406884, “An anthrone-based Kv7.2/7.3 channel blocker with improved properties for the investigation of psychiatric and neurodegenerative disorders” (Bioorg Med Chem Lett, 2019)
≈ marks a conversion by molar mass, not a printed value.

How the values were obtained:
[1] = molecular target: Voltage-gated potassium channel, KQT; KCNQ2(Kv7.2)/KCNQ3(Kv7.3) (Homo sapiens) (UniProt O43526+O43525); assay: Inhibition of Kv7.2/7.3 in human tsA201 cells assessed as effect on channel currents at -60 mV holding potential at 1.5 uM by whole cell patch clamp assay relative to control; type: cell-based
[2] = molecular target: Voltage-gated inwardly rectifying potassium channel KCNH2 (Homo sapiens, UniProt Q12809); assay: Inhibition of ERG in human HEK293 cells incubated for 1 hr by thallium flux assay; type: cell-based
Chain of Voltage-gated inwardly rectifying potassium channel KCNH2 (Q12809 whole entry): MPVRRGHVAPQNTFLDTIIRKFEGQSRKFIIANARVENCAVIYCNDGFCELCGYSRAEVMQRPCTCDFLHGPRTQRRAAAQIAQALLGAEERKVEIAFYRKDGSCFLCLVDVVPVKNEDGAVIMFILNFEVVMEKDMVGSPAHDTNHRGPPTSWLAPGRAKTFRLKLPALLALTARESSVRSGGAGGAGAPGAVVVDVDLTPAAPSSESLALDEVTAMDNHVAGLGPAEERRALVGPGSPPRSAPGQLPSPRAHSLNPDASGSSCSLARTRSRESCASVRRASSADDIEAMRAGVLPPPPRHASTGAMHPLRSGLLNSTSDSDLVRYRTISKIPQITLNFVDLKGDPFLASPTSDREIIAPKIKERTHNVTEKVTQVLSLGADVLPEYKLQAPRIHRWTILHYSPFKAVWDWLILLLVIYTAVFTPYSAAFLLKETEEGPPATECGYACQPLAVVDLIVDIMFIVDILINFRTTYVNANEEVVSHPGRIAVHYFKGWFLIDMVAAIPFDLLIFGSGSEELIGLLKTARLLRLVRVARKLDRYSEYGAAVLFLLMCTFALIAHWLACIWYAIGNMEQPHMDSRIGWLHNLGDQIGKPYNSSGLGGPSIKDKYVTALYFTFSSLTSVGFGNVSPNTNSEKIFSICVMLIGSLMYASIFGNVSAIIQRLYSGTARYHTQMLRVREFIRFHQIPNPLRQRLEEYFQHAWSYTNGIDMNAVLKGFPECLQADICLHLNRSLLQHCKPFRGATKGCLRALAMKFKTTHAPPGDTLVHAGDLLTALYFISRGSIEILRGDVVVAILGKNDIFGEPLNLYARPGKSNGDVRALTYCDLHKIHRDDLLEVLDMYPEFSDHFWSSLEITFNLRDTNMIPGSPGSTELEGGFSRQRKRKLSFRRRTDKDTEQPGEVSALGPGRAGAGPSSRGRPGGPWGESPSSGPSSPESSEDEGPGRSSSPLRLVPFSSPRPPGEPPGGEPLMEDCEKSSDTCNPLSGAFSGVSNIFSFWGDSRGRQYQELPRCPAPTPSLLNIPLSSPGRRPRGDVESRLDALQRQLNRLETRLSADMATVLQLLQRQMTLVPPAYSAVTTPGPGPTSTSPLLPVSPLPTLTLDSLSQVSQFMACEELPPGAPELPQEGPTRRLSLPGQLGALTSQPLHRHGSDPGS
Summary of the method: (§1)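 HEK-293 cells stably expressing KCNQ2 or hERG were plated overnight, then loaded with Thallos AM dye for 1 h at 22 °C. Compounds (10-point, 3-fold dilutions) were added for 5 min, then Tl₂SO₄/K-gluconate stimulus, read at 1 Hz. F/F0 was vehicle-subtracted and initial slopes fit to a four-parameter logistic. Triplicate wells; mean of three independent experiments.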

CYP3A4 [3] = molecular target: T1, CYP3A4 (Homo sapiens, UniProt P08684); assay: Inhibition of CYP3A4 (unknown origin) at 50 uM using DBOMF as substrate measured for each min for 6 mins by fluorescence based assay relative to control; type: ADME; conditions: probe DBOMF
T1 sequence (P08684 whole entry): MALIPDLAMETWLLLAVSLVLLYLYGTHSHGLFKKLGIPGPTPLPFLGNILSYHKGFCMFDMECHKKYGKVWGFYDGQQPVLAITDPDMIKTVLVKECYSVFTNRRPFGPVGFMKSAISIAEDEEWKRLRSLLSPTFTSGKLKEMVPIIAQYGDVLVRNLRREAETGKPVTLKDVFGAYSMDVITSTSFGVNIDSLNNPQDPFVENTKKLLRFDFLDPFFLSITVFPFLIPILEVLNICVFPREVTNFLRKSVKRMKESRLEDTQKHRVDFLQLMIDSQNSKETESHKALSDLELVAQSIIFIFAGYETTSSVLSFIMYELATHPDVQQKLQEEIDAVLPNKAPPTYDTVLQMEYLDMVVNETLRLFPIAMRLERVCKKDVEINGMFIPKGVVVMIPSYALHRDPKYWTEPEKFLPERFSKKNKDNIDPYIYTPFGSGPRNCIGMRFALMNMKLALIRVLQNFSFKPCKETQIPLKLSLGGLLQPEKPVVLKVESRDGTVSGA

[4] = molecular target: Potassium voltage-gated channel subfamily KQT member 2 (Homo sapiens, UniProt O43526); assay: Inhibition of Kv7.2 in human HEK293 cells incubated for 1 hr by thallium flux assay; type: cell-based; summary of the method: as §1
Chain of Potassium voltage-gated channel subfamily KQT member 2 (O43526 whole entry): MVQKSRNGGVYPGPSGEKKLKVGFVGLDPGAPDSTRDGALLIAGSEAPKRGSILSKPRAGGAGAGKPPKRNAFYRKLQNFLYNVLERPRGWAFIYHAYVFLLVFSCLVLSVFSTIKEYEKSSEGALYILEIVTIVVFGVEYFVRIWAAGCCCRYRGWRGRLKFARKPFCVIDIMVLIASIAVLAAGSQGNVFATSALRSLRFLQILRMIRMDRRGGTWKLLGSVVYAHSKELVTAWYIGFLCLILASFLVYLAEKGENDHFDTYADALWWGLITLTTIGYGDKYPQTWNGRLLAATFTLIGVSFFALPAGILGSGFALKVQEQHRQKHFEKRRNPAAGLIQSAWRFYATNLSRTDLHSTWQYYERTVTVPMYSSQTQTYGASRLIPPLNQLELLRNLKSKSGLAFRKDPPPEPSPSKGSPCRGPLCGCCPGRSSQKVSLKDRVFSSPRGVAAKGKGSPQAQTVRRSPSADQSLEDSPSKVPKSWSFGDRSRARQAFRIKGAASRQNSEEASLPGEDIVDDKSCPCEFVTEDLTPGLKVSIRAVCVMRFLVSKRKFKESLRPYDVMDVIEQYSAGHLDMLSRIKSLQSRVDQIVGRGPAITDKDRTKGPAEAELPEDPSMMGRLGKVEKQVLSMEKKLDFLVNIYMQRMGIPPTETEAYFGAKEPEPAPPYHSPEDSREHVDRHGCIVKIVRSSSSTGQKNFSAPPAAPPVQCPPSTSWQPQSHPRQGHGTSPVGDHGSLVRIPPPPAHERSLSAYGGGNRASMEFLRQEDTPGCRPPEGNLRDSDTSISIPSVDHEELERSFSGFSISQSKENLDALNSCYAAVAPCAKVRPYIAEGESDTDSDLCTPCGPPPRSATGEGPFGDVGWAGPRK

[5] = Kinetic solubility in […] % DMSO/water at 3.2 uM to 100 uM incubated for 18 hrs by spectrometry; type: physicochemical; conditions: for solubility kinetic at 18 h: […] DMSO/water, read-out: Kinetic_solubility
[6] = Stability in 1:1 MeCN:0.2N aq. HCl assessed as percent remaining at 0.3 mM and 60 degC incubated for 24 hrs by LC/MS analysis; type: physicochemical; conditions: for remaining at 24 h, 300 µM: 1:1 MeCN:0.2N aq; call rule not given here. HCl, read-out: Stability
Summary of the method: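 Compound in 1:1 CH3CN/0.2 N aqueous HCl with furan-2-carboxylic acid (1 eq) as internal standard, heated at 60 °C. Analysed by LC-MS at set time points. Degradation from UV peak area at 254 nm relative to the internal standard.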

[7] = molecular target: Adrenergic receptor alpha-1 (Homo sapiens) (UniProt P35348+P25100+P35368); assay: Binding affinity to alpha1 adrenergic receptor (unknown origin) at 10 uM relative to control; type: protein assay
Chain of Adrenergic receptor alpha-1 (Homo sapiens) (P25100 whole entry, looked up, one chain of several): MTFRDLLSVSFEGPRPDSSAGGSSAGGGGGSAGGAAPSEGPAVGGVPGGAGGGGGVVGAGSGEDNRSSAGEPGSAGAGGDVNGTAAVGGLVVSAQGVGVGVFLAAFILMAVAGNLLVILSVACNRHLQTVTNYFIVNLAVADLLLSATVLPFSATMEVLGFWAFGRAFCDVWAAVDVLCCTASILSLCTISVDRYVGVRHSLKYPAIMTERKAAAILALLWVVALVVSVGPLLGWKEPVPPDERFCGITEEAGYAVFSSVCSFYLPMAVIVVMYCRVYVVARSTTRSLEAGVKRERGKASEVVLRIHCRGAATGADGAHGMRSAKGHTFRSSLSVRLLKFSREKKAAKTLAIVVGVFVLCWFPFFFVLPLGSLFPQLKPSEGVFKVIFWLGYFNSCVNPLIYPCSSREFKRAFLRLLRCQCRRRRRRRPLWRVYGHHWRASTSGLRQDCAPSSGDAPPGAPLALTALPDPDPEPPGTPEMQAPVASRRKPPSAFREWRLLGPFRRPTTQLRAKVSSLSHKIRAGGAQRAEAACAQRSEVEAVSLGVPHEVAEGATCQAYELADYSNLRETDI
Chain of Adrenergic receptor alpha-1 (Homo sapiens) (P35368 whole entry, looked up, one chain of several): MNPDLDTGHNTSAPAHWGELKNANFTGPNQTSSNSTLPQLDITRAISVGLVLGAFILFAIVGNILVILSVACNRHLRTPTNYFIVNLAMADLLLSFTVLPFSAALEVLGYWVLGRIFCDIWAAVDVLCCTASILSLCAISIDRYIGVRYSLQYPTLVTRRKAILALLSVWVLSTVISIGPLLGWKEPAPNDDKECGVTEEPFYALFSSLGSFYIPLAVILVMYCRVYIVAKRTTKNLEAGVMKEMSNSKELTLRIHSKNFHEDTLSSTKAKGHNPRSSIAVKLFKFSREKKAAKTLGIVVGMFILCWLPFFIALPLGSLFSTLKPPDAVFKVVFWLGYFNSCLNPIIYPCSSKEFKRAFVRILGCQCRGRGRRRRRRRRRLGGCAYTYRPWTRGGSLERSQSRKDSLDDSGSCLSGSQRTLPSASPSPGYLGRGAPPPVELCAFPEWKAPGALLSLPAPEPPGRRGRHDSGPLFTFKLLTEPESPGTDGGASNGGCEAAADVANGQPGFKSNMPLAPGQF

[8] = molecular target: T2, Alpha-1A adrenergic receptor (Homo sapiens) (UniProt P35348); assay: Binding affinity to alpha1A adrenergic receptor (unknown origin) at 10 uM relative to control
T2 sequence (whole entry): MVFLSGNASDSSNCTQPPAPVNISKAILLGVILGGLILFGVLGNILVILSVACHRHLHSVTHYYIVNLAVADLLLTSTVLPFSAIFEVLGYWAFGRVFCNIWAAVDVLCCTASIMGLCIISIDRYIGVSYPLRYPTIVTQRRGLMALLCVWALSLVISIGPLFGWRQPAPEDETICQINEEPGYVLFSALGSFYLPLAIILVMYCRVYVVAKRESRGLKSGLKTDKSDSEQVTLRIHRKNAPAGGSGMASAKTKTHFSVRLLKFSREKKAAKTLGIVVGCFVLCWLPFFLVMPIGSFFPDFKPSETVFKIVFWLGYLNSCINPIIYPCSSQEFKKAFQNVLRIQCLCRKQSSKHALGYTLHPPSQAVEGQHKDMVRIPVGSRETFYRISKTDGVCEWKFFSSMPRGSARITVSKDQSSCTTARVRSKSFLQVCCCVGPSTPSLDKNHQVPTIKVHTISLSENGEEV

CYP3A4 [9] = molecular target: T1, CYP3A4; assay: Inhibition of CYP3A4 (unknown origin) at 10 uM using DBOMF as substrate measured for each min for 6 mins by fluorescence based assay relative to control; type: ADME; conditions: probe DBOMF
Summary of the method: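 Vivid CYP3A4 Green assay in PBS pH 7.2 with NADP+ regeneration system. Final levels: 5 nM CYP3A4, 2 μM DBOMF substrate, 100 μM NADP+, 10 μM compound. Fluorescence (ex 490/em 520 nm) read every minute for 6 min, four wells per compound.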

HEK293 = assay: Cytotoxicity against human HEK293 cells assessed as reduction in cell viability incubated for 18 hrs by celltiter-glo assay; conditions: hek293, 18 h
[10] = Metabolic stability in human liver microsomes assessed as percent remaining […] incubated for 1 hr by LC/MS analysis; type: ADME, Microsome
Summary of the method: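 Compound at 10 μM final (from 1 mM DMSO stock) pre-incubated 5 min at 37 °C with NADPH regenerating system in phosphate buffer pH 7.4. Started with human liver microsomes (0.5 mg/mL protein). After 1 h, triplicate aliquots quenched in cold acetonitrile with internal standard. Percent remaining by LC-MS/MS peak-area ratio to internal standard.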

[11] = molecular target: T3, Alpha-1A adrenergic receptor (Homo sapiens, UniProt P35348); assay: Inhibition of alpha1A adrenergic receptor (unknown origin)
T3 sequence (P35348 whole entry): T2 sequence (whole entry)

HepG2 = assay: Cytotoxicity against human HepG2 cells assessed as reduction in cell viability incubated for 18 hrs by celltiter-glo assay; conditions: hepg2, 18 h
D(3) dopamine receptor [12] = molecular target: T4, D(3) dopamine receptor (Homo sapiens, UniProt P35462); assay: Binding affinity to D3 receptor (unknown origin) at 10 uM relative to control
T4 sequence (P35462 whole entry): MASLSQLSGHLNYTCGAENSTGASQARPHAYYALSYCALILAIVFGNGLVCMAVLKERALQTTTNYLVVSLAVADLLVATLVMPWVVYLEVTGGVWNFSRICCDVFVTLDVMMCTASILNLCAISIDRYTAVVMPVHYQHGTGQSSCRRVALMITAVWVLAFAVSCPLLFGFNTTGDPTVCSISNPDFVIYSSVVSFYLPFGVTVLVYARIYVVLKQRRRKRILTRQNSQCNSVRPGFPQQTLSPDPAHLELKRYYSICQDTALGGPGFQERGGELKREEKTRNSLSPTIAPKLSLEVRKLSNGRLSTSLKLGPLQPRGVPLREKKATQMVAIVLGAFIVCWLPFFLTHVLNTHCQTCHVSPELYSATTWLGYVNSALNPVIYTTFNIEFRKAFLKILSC

D(3) dopamine receptor [13] = molecular target: T4, D(3) dopamine receptor; assay: Inhibition of D3 receptor (unknown origin)

In the case of `Cc1cc(CC2(Cc3ccnc(C)c3)c3ccccc3C(=O)c3ccccc32)ccn1`, the inhibition [1] is reported as 33%, the IC50 [2] is reported as “Not Active” and the inhibition at 0.1 h, 50 µM (CYP3A4 [3]) is reported as 92%. For the same molecule, the IC50 [4] was 0.54 µM.
`O=C1c2ccccc2C(Cc2ccncc2)(Cc2ccncc2)c2ccccc21` showed an inhibition [1] of 81%, a solubility kinetic at 18 h [5] of 27 µM (≈ 10.2 µg/mL) and an IC50 [4] of 0.055 µM.
For `O=C1c2ccccc2C(Cc2ccnc(C(F)(F)F)c2)(Cc2ccnc(C(F)(F)F)c2)c2ccccc21`, the inhibition [1] was 6%, the IC50 [2] was “Not Active” and the inhibition at 0.1 h, 50 µM (CYP3A4 [3]) was 95%. For the same molecule, the IC50 [4] was 5.6 µM.
Work on `O=C1c2ccccc2C(Cc2c(F)cncc2F)(Cc2c(F)cncc2F)c2ccccc21` yielded an inhibition [1] of 65%, a remaining at 24 h, 300 µM [6] greater than 99% and an inhibition at 0.1 h, 50 µM (CYP3A4 [3]) of 97%. It also gave an IC50 [4] of 0.2 µM.
With `O=C1c2ccccc2C(Cc2ccnnc2)(Cc2ccnnc2)c2ccccc21` the inhibition [1] was 12%, the IC50 [2] was “Not Active” and the inhibition at 0.1 h, 50 µM (CYP3A4 [3]) was 28%. It also gave an IC50 [4] of 10 µM.
`O=C1c2ccccc2C(Cc2ccnc(F)c2)(Cc2ccnc(F)c2)c2ccccc21` showed an inhibition [1] of 31%, a Stability ([6]; buffer, 24 h, 300 µM) of 83% and an Activity [7] greater than 30%. For the same molecule, the Activity [8] was greater than 30%, the inhibition at 0.1 h, 10 µM (CYP3A4 [9]) was 79% and the CC50 (HEK293) was 77 µM. The inhibition at 0.1 h, 50 µM (CYP3A4 [3]) was 82%, the Stability [10] was 97% and the Ki [11] was 1.1 to 3.1 µM. The solubility kinetic at 18 h [5] was 27 µM (≈ 11.1 µg/mL), the CC50 (HepG2) was 132 µM and the IC50 [4] was 0.048 µM.
Work on `O=C1c2ccccc2C(Cc2ccnnc2)(Cc2c(F)cncc2F)c2ccccc21` yielded an inhibition [1] of 73%, a remaining at 24 h, 300 µM [6] greater than 99% and an Activity [7] greater than 30%. The inhibition at 0.1 h, 10 µM (CYP3A4 [9]) was 90%, the CC50 (HEK293) was greater than 150 µM and the Stability [10] was 84%. It also gave an Activity (D(3) dopamine receptor [12]) greater than 30%, a Ki (D(3) dopamine receptor [13]) greater than 10 µM and a Kinetic_solubility ([5]; buffer, 18 h, 3.2 µM) of 27 µM. The CC50 (HepG2) was greater than 150 µM and the IC50 [4] was 0.16 µM.
